Hits are enriched below; roughly 1.8% of the tested compounds scored in any of these assays.
ARNT-TACC3 inh: ARNT/TACC3 interaction disruption; AlphaScreen His-ARNT PAS-B/GST-TACC3 binding, luminescence; TACC3 fragment carries E629A point mutation; hit rate 0.66% among 390,000; Q9Y6A5; inhibition, % at 9.99 µM;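 active means mean inhibition of replicates at least 50% and at least half of replicates each reaching 50%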;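 further: 0% = complete ARNT plus TACC3 wells and 100% = ARNT alone without TACC3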
CAL PDZ FP-1: human CAL PDZ-peptide interaction inhibition | hit rate 0.02% among 330,000 | inhibition, % at 20 µM | purified CAL PDZ, TMR-peptide fluorescence polarization, 1 h;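 active means highest replicate inhibition of at least 40%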;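 further: plate controls were DMSO neutral control wells for no effect and unlabeled competitor peptide control wells for full effect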
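material = purified tagged CAL PDZ domain construct (CerCALP) | buffer or medium = sodium phosphate/NaCl buffer pH 7.4 with TCEP, IgG, Thesit | reagent = TMR-labelled reporter peptide T*-PRC34 bound in PDZ groove | incubation = 1 h room-temperature incubation prior to read | measured by = fluorescence polarization (mP) | evaluation = percent inhibition from loss of millipolarization | control set = unlabelled peptide and DMSO controls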
GRK2 aptamer HTS: inhibitors of human GRK2 displacing RNA aptamer. P25098. bead flow cytometry, FAM-aptamer displacement from GRK2. inhibition of aptamer binding, % at 10 µM. hit rate 0.59% among 330,000;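 active means inhibition of aptamer binding above 40%, roughly 3 SD of noise, on plates passing a quality check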;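 further: median bead fluorescence of bound FAM aptamer so fluorescent compounds give negative values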
Tn7 DDE FP: disrupts Tn7 cyclic peptide binding to fibrin D-Dimer-E complex; P02675; FP displacement of FITC-Tn7 peptide from fibrin DD(E); 0% = median of compound wells per plate; inhibition, % at 8.3 µM; hit rate 0.13% among 370,000; AID 720508;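 active means inhibition above the mean of compounds falling within the control limits plus 3 SD of them, cut at about 14% in these data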;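 further: 0% = plate median of compound wells and 100% = 10 µM Aha-Tn7 peptide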
Target sequence (P02675 whole entry, looked up): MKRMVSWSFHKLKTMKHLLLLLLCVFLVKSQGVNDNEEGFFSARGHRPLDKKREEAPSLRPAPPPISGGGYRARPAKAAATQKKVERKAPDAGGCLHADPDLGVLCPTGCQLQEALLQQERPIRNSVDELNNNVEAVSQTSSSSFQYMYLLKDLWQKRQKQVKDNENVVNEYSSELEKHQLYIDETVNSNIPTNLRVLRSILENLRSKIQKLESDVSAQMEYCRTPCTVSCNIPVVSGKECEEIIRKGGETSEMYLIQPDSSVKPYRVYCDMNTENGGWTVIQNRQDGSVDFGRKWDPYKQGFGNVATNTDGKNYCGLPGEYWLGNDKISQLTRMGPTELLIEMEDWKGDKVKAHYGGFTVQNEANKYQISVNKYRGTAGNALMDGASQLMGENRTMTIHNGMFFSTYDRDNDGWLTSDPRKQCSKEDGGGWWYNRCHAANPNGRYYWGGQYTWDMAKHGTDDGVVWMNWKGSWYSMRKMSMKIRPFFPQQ
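Also added: labelled Tn7 tracer, 0.1 µM; Assay system: human fibrin DD(E) protein; Amount: 2 µM fibrin DD(E); Schedule: 10 min compound pre-incubation, 3 h probe incubation at room temperature; Repeats: one replicate per compound; Read-out basis: percent inhibition; Measured by: fluorescence polarization of the labelled Tn7 tracer.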
CAL PDZ FP-2: CAL PDZ (human) peptide binding inhibition; Q9HD26; purified CAL PDZ, TMR-peptide fluorescence polarization, 1 h; inhibition, % at 24.9 µM; hit rate 0.92% among 300,000; AID 602252;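 active means mean inhibition of at least 30% with at least half of replicates also reaching 30%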;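 further: 0% = DMSO neutral control and 100% = excess unlabeled competitor peptide PRC23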
Tn6 DDE FP: disrupts Tn6 cyclic peptide binding to fibrin D-Dimer-E complex. P02675. Fibrin DD(E) TRITC-Tn6 fluorescence polarization displacement. inhibition, % at 8.3 µM. hit rate 0.21% among 370,000. AID 720509;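 active means inhibition above a per-campaign cutoff: mean of compounds within control limits plus 3 SD, cut at about 15% in these data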;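 further: 0% = median of all compound wells on the plate and 100% = blocking peptide control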
Numbers without * were called inactive; . = no result given; + = active, no number.

SMILES	ARNT-TACC3 inh	CAL PDZ FP-1	GRK2 aptamer HTS	Tn7 DDE FP	CAL PDZ FP-2	Tn6 DDE FP
CS(=O)(=O)N1CCN=C1SCc1ccc(Br)cc1	-2	-3	0	-3	-3	0
CC1CC2(CC(C)(C(=O)CSc3nc4ccccc4s3)OC2=O)C(=O)O1 (stereo not given)	-3	-1	2	-2	0	-4
CCOC(=O)N1CCC(Nc2c(Nc3ccc(F)cc3)c(=O)c2=O)CC1	5	0	5	-4	59*	2
Cc1ccc(CN(C)C(=O)C2CCC(=O)N(C3CCCCCC3)C2)cc1 (stereo not given)	-4	0	2	3	39*	1
Cn1c(=O)c2[nH]c(CCc3ccncc3)nc2n(C)c1=O	-2	-1	.	1	54*	-4
c1cnc(N2CCN(c3nc4ccccc4n4cnnc34)CC2)nc1	49*	-2	4	-3	.	-8
COc1ccc(NC(=O)CSc2nnc(-c3ccoc3C)n2CCc2ccccc2)cc1	7	.	0	1	103*	1
COc1ccc(C#Cc2ccc3c(c2)[C@]2(C(=O)N3)[C@H](c3ccccc3OCCO)N3[C@H](c4ccccc4)[C@H](c4ccccc4)OC(=O)[C@H]3[C@@H]2C(=O)NC[C@H](O)c2ccccc2)cc1	36	.	.	.	.	.
Cc1noc(C)c1S(=O)(=O)Nc1ccc2c(c1)C(=O)N([C@@H](C)CO)C[C@H](C)[C@@H](CN(C)C(=O)Nc1ccc(F)cc1)OCCCC[C@H](C)O2	18	.	.	.	.	.
O=C(COC(=O)C1CCC(N2C(=O)C3C4CCC(C4)C3C2=O)CC1)c1ccc(F)cc1 (stereo not given)	6	0	1	-15	79*	-11
COc1ccc(CN(C(=O)c2ccco2)c2ccc(C)c(C)c2)cc1	5	0	0	-4	31*	-7
O=C(NCc1cccs1)c1cc(-c2cccs2)on1	1	-1	2	6	-4	91*
CCNC(=O)Nc1ccc2c(c1)C(=O)N(C)[C@H]1CC[C@H](CC(=O)Nc3cccc(F)c3)O[C@@H]1CO2	-9	.	.	.	.	.
C[C@@H]1CN([C@@H](C)CO)C(=O)Cc2cc(NS(=O)(=O)c3ccccc3)ccc2O[C@H]1CN(C)C(=O)Nc1cccc2ccccc12	14	.	.	.	.	.
CCC(=O)N1[C@H](CO)[C@@H]2c3ccccc3N(C(=O)NC(C)C)C[C@@H]21	-3	.	.	.	.	.
Fc1ccccc1/C=N/Nc1ncnc2nc[nH]c12	12	-2	0	-1	-4	4
COC(=O)c1ccc(NC(=O)c2ccc(NC(=O)C3CCCO3)cc2)cc1 (stereo not given)	-5	-1	0	-1	+	-6
CCC1=NNc2cccc3c(OC)ccc1c23	.	.	81*	.	.	.
CC(=O)c1ccc(NC(=O)c2noc3c2CCC3)cc1	-5	.	26	6	68*	0
CCOC(=O)N1CCN(c2ncnc3c2oc2nc(C(C)C)c4c(c23)CCC4)CC1	-4	0	0	-2	.	-14
COc1cccc(/C=N/NC(=O)C(=O)N2CCCC2)c1O	68*	-2	0	-1	-2	1
O=C1NC[C@@H](CCCCN2C[C@H](Cc3ccc(O)cc3)N(CCc3ccccc3)C(=O)C2=O)N(Cc2ccccc2)C1=O	.	.	.	-6	.	1
CCOC(=O)c1c(C)[nH]c(C(=O)OCC(=O)Nc2cc(C)c(Cl)cc2OC)c1C	4	0	2	0	37*	-1
CCN1C(=O)c2cccc3c(N)ccc(c23)C1=O	5	0	2	32*	-3	7
CC(C)=C1C2C=CC1C1C(=O)N(c3ccc4c(c3)OCO4)C(=O)C21 (stereo not given)	.	-2	0	4	-1	2
SMILES	ARNT-TACC3 inh	CAL PDZ FP-1	GRK2 aptamer HTS	Tn7 DDE FP	CAL PDZ FP-2	Tn6 DDE FP
Nc1ccc(CCn2ccnc2)cc1	63*	-3	0	1	.	1
O=C(OCC(=O)N1CCCc2ccccc21)c1cc(S(=O)(=O)N2CCOCC2)ccc1O	.	0	0	4	65*	1
CCOc1ccc2nc(SCC(=O)c3ccc(O)cc3O)sc2c1	-7	.	0	3	36*	-4
O=C(C[C@H]1C[C@H]2c3cc(NC(=O)CC4CC4)ccc3O[C@H]2[C@H](CO)O1)NCCN1CCCCC1	-7	.	.	.	.	.
Cc1ccc(NC(=O)CCCc2ccccc2)c([N+](=O)[O-])c1	0	.	0	-4	33*	-4
COc1ccc(NC(=O)c2cccnc2)cc1	21	-2	0	-3	3	0
CCCCNC(=O)Nc1ccccc1CC	-16	4	0	-1	69*	10
CN(C)c1ccc(Nc2nc(N)c3ccccc3n2)cc1	50*	3	0	1	-6	4
CNC(=O)COC(=O)c1cc(-c2ccco2)nc2ccccc12	2	-1	0	-5	47*	0
CCOC(=O)C1=C(C)N=c2s/c(=C/c3cccc([N+](=O)[O-])c3O)c(=O)n2C1c1ccccc1 (stereo not given)	60*	0	1	3	-2	-10
CN1CCN(C(=O)C[C@@H]2CC[C@H]3[C@@H](COC[C@@H](O)CN3C(=O)C3CCCC3)O2)CC1	-3	.	.	.	.	.
C/C(CC(=O)Nc1ccccc1Br)=N\NC(=O)C(=O)N1CCCC1	6	0	1	0	108*	-4
Cc1nn(Cc2ccccc2)c(C)c1NC(=O)Cn1nc([N+](=O)[O-])c(Cl)c1C	-6	-1	3	-15	-4	1
CN1C(=O)c2cc(NS(C)(=O)=O)ccc2OC[C@H]2O[C@@H](CC(=O)Nc3cccc(F)c3)CC[C@@H]21	-1	.	.	.	.	.
O=C(COC(=O)c1cc(=O)[nH]c2ccccc12)Nc1cccc(S(=O)(=O)N2CCOCC2)c1	16	-6	1	5	76*	-4
Cc1c(NC(=O)COc2ccccc2Cl)c(=O)n(-c2ccccc2)n1C	2	-1	4	-3	41*	4
Cc1nnc(SCc2cccc3ccccc23)n(N)c1=O	-4	-1	0	2	-1	4
COCc1cc(C)nc(OCC(=O)N/N=C/c2ccc(C)o2)c1C#N	-3	0	13	-2	-4	0
CC(C)NC(=O)NC(=O)COC(=O)c1ccccc1O	2	1	0	8	-4	-4
Fc1ccc(-n2c(-c3ccc4ccccc4n3)n[nH]c2=S)cc1Cl	-2	.	5	-5	71*	7

Bioassay records deposited in PubChem by several laboratories.
